Bioassay records as filed in PubChem BioAssay.
The list is not random: actives were taken first. Their share in the collection is about 1.9%.
Hck-Nef inh: blocks Nef-activated human Hck kinase | P08631 | Recombinant Hck-YEEI plus Nef, Z-Lyte FRET kinase assay | inhibition, % at 20 µM | 220,000 tested, 0.68% active | AID 463187;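 active = Hck-Nef kinase inhibition above about 50%, limit read from the data; inactive = inhibition below that limit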
Target sequence (P08631 whole entry, looked up): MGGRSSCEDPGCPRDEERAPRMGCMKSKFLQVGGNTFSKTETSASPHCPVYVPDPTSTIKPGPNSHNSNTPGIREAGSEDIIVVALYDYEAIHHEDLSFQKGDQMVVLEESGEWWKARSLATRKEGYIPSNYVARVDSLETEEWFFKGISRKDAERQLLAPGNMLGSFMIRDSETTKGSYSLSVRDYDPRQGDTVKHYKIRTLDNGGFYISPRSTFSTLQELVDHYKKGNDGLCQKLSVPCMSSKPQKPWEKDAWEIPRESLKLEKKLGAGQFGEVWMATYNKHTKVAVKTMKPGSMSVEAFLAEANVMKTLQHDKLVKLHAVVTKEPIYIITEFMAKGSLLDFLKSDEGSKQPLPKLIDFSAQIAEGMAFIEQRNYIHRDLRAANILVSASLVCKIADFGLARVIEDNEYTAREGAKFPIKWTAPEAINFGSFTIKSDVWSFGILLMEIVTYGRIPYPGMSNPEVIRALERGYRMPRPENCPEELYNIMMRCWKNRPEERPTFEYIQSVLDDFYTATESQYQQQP
Runt-CBFb FRET: blocks binding of human RUNX1 Runt domain to CBFb; Q01196+Q13951; Cerulean-Runt/Venus-CBFb FRET ratio 530/480, 1 h; inhibition, % at 20 µM; 220,000 tested, 0.46% active; AID 1496;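 active = inhibition over about 50% at 20 µM in the single-dose screen, limit read from the data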
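Reagent – Venus-CBFb binding partner, 100 nM · Assay system – Cerulean-tagged RUNX1 Runt domain (FRET donor) fusion protein · Input – 100 nM per protein · Incubation – two 1 h room-temperature incubations shielded from light · Measured by – FRET fluorescence · Medium – Tris buffer pH 7.5 with salts and BSA · Benchmarks – unlabeled CBFb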
Runt-SMMHC FRET: inhibitors of human RUNX1 Runt domain binding to CBFb-SMMHC | Q01196+Q13951 | Cerulean-Runt/Venus-CBFb-SMMHC FRET ratio 530/480, 1 h | inhibition, % at 20 µM | 220,000 tested, 0.74% active | AID 1434;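 active = mean inhibition across duplicate retests at 20 µM reaching about 50%, limit read from the data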;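 also: inhibitors lower the FRET ratio by blocking Runt binding to CBFb-SMMHC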
RanGTP-Imp inh: disruptors of Ran-importin-beta complex formation – biochemical, FRET, CFP-Ran, YFP-importin-beta, homogeneous, primary screen; cell-free CFP-Ran/YFP-importin-beta FRET ratio; 300,000 tested, 1.1% active; inhibition, % (no concentration beside the values);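 active = more than half of the replicate wells show a fall in the fluorescence ratio signal beyond about 16%, limit read from the data, passing the limit was not always enough; inconclusive = exactly half of the replicate wells pass the set limit; inactive = fewer than half of replicates pass the limit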
Numbers stand for hits.

Screening Cc1ccc(S(=O)(=O)Nc2ccc3c(c2)ncn3C(C)(C)C)cc1 returned Hck-Nef inh inactive, Runt-CBFb FRET inactive, Runt-SMMHC FRET inactive and RanGTP-Imp inh inactive.
For CC(C)[C@H](CO)Nc1nc(NCc2ccc(S(N)(=O)=O)cc2)c2ncn(C(C)C)c2n1 the results were Hck-Nef inh inactive, Runt-CBFb FRET inactive, Runt-SMMHC FRET inactive and RanGTP-Imp inh inactive.
`O=C(CSC1CS(=O)(=O)c2cc([N+](=O)[O-])ccc21)NNC(=O)c1ccc(Cl)cc1` (stereo unspecified) gave Hck-Nef inh inactive, Runt-CBFb FRET inactive, Runt-SMMHC FRET inactive and RanGTP-Imp inh inactive.
Screening Cc1nn(CC2CC2)c(=O)n1-c1ccc(Oc2ccccc2)cc1 returned Hck-Nef inh inactive, Runt-CBFb FRET inactive, Runt-SMMHC FRET inactive and RanGTP-Imp inh inactive.
For Clc1cncc(Cl)c1NNc1c2ccccc2nc2ccccc12 the results were Hck-Nef inh inactive, Runt-CBFb FRET 128, Runt-SMMHC FRET 83 and RanGTP-Imp inh 23.
COCCCNC(=S)N1CCCN(c2nc3cc(C)ccc3cc2C#N)CC1 was read as Hck-Nef inh inactive, Runt-CBFb FRET inactive, Runt-SMMHC FRET inactive and RanGTP-Imp inh inactive.
COc1ccc(OCCn2cc(/C=C(\C#N)C(=O)NCc3ccco3)c3ccccc32)cc1 was read as Hck-Nef inh inactive, Runt-CBFb FRET inactive, Runt-SMMHC FRET 86 and RanGTP-Imp inh 71.
C=CCOc1ccc(C2C(C#N)=C(N)N(Nc3ccccc3)C3=C2C(=O)CC(C)(C)C3)cc1OC (stereo unspecified) was read as Hck-Nef inh inactive, Runt-CBFb FRET inactive, Runt-SMMHC FRET 94 and RanGTP-Imp inh inactive.
`O=C(Nc1ccc(-c2cn3ccsc3n2)cc1)c1ccc(F)c(S(=O)(=O)N2CCOCC2)c1` gave Hck-Nef inh inactive, Runt-CBFb FRET inactive, Runt-SMMHC FRET inactive and RanGTP-Imp inh inactive.
`Cc1cc(O)ccc1Nc1nc2ccccc2nc1Nc1ccc(O)cc1C` gave Hck-Nef inh inactive, Runt-CBFb FRET inactive and RanGTP-Imp inh 37.
For O=C(O)CCCC(=O)NNc1nc(-c2ccccc2)c2cc(Cl)ccc2n1 the results were RanGTP-Imp inh inactive.
For Cc1cccn2c(=O)c3cc(C(=O)NCCN4CCOCC4)c(=N)n(CCCN4CCOCC4)c3nc12 the results were RanGTP-Imp inh 131.
CCCc1cc(NCCCO)n2c(nc3ccccc32)c1C#N was read as Hck-Nef inh 194, Runt-CBFb FRET inactive, Runt-SMMHC FRET inactive and RanGTP-Imp inh 30.
Screening CCN(CCCNC(=O)CN(C)S(=O)(=O)c1cccc2nsnc12)c1ccccc1 returned Hck-Nef inh inactive, Runt-CBFb FRET inactive, Runt-SMMHC FRET inactive and RanGTP-Imp inh inactive.
`CCOCCCNC(=S)NCCCNc1nc2c(C)cc(C)cc2cc1C#N` gave Hck-Nef inh inactive, Runt-CBFb FRET inactive and Runt-SMMHC FRET 91.
`Cc1ccc(S(=O)(=O)NCCC(=O)Oc2ccc3ccc(=O)oc3c2)cc1` gave Hck-Nef inh 93.1, Runt-CBFb FRET inactive, Runt-SMMHC FRET 55.9 and RanGTP-Imp inh inactive.
CCOCCCNC(=S)N1CCCN(c2nc3cc(C)c(C)cc3cc2C#N)CC1 was read as Hck-Nef inh inactive, Runt-CBFb FRET inactive, Runt-SMMHC FRET 51.5 and RanGTP-Imp inh 58.5.
For Cc1ccc2nc(C(=O)N3CCc4c([nH]c5ccccc45)C3c3ccccn3)cn2c1 (stereo unspecified) the results were Hck-Nef inh inactive and RanGTP-Imp inh inconclusive.
Screening Cc1cccc(-n2c(O)c(C=Nc3ccccc3-c3n[nH]c(=S)[nH]c3=O)c3ccccc3c2=O)n1 returned Hck-Nef inh inactive, Runt-CBFb FRET inactive, Runt-SMMHC FRET inactive and RanGTP-Imp inh inactive.
Screening Cc1cc(C=C2C(=O)c3ccccc3C2=O)c(C)n1-c1ccccc1 returned Hck-Nef inh inactive, Runt-CBFb FRET inactive, Runt-SMMHC FRET inactive and RanGTP-Imp inh inactive.
Screening OCCN1CCN(Cc2cc(Cl)c3cccnc3c2O)CC1 returned Hck-Nef inh inactive, Runt-CBFb FRET inactive, Runt-SMMHC FRET inactive and RanGTP-Imp inh 40.3.
`O=C(N/N=C/c1ccc2c(c1)OCO2)c1ccc(NS(=O)(=O)c2cccs2)cc1` gave Hck-Nef inh inactive, Runt-CBFb FRET inactive, Runt-SMMHC FRET inactive and RanGTP-Imp inh inactive.
Screening CN1CCc2c(sc(N)c2C(N)=O)C1 returned Hck-Nef inh inactive, Runt-CBFb FRET 100.7, Runt-SMMHC FRET 142.7 and RanGTP-Imp inh 86.3.
